NPY-Y1 antag = antagonists of human neuropeptide Y receptor Y1; P25929; HEK293-CNG Y1 cells, membrane potential fluorescence; NPY at EC95, then isoproterenol; inhibition, % at 3.6 µM; 1% of 200,000 active;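 active = inhibition above the campaign mean inhibition of all tested compounds plus 3 SD, cut at about 20% in these data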;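 note: 0% = DMSO wells given NPY plus isoproterenol and 100% = isoproterenol alone without NPY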
Target sequence (P25929 whole entry, looked up): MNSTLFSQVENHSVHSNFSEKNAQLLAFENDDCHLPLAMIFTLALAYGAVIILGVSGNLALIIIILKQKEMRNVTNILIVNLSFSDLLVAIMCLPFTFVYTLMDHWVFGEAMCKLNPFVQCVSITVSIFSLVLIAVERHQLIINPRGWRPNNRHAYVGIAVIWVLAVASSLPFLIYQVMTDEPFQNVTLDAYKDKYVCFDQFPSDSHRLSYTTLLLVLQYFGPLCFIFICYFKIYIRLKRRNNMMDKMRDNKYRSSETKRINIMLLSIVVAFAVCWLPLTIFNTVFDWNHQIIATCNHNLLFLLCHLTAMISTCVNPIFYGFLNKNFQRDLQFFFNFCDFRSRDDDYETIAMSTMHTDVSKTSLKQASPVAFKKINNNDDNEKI
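Test system: HEK293 cells co-expressing NPY Y1 receptor and cyclic-nucleotide gated channel; Also added: NPY (25 nM), isoproterenol (1 µM), Ro 20-1724 (25 µM); Compound dosing: one concentration, 3.6 µM, in 0.4% DMSO; Timing: dye 3 h, compound 60 min room temperature, stimulation 45 min; Technique: Membrane-potential fluorescent dye readout.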
NPY-Y2 PAM-ag = potentiators or agonists of human neuropeptide Y receptor Y2 | P49146 | cells expressing NPY-Y2, potentiator/agonist read-out | activation, % at 3.6 µM | 0.45% of 220,000 active | AID 1359; in the data active = activation above about 27%;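 note: cells stimulated with NPY near EC25 plus isoproterenol at EC100; 0% = vehicle plus submaximal agonist and 100% = vehicle plus saturating agonist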
Target sequence (P49146 whole entry, looked up): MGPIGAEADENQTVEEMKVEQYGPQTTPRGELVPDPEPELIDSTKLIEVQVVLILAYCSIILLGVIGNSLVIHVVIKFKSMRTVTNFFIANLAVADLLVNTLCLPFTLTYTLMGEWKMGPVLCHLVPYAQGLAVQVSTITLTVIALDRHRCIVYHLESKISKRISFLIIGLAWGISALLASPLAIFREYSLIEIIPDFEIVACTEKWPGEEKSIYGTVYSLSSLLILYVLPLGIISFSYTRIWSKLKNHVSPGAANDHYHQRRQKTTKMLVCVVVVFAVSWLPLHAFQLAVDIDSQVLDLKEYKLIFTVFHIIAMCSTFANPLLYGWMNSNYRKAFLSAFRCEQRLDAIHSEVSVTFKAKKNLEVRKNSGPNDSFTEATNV
Furin inh = blocks human furin protease activity. P09958. inhibition, % at 20 µM or 30 µM. 0.061% of 220,000 active. purified furin, fluorogenic substrate cleavage; in the data active = inhibition above about 25%
KCC2 mod = KCC2 (human) Cl- transport modulation. Q9H2X9. KCC2 cells, thallium flux FluoZin-2 fluorescence. B-score of Tl+ flux slope (higher = more flux/activation; lower = inhibition) at 10 µM. 2.2% of 190,000 active. AID 1456;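 active = thallium flux slope and its plate-corrected score both differing from the plate sample mean at a set confidence after two filtering rounds, in either direction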;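 note: slope of fluorescence scaled to starting intensity during 10 to 20 s after thallium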
NPY-Y2 antag = NPY-Y2 (human) receptor antagonism. NPY-Y2 expressing cells, antagonist mode. inhibition, % at 2.7 µM. 0.99% of 140,000 active; in the data active = inhibition above about 17%;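 note: 0% = vehicle with agonist challenge and 100% = reference antagonist with challenge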
NPY1 pot ag = potentiators or agonists of human neuropeptide Y receptor Y1; P25929; NPY-Y1 expressing cells, potentiator/agonist activation; 0.37% of 220,000 active; AID 1304; activation, % at 3.6 µM; in the data active = activation above about 33%, passing the limit was not always enough;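 note: cells stimulated with NPY at EC10 then isoproterenol at EC100; 0% = low agonist plus stimulus and 100% = saturating agonist plus stimulus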
KCC2 sec1 = KCC2 (human) modulation, secondary assay; HEK293-KCC2, thallium flux, FluoZin2 fluorescence; active compounds read high; 15% of 3,700 active; normalised thallium flux (F/F0 slope) at 10 µM; shares compounds with KCC2 mod;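 active = thallium flux slope above the same plate's solvent-only control mean plus 3 SD; inconclusive = the two replicate wells disagree; inactive = no significant difference from solvent-only control wells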
KCC2 bumet counter = thallium flux persisting under bumetanide in KCC2 cells, counter-screen secondary assay | shares compounds with KCC2 mod | HEK293-KCC2 + bumetanide/ouabain, thallium flux FluoZin2; active compounds read high | normalized thallium flux at 10 µM | 49% of 3,700 active | AID 1714;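 active = thallium entry rate above the same plate's blocked-transporter control wells by more than 3 SD; inconclusive = the two repeat wells disagree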;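 note: raw slope of fluorescence over initial fluorescence between 10 and 20 s after thallium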
KCC2 sec2 = confirmation of human KCC2 transport modulators; shares compounds with KCC2 mod; HEK293-KCC2, thallium flux FluoZin2 fluorescence; actives lie on both sides; F/F0 rise rate, 10–20 s post-thallium; normalized thallium flux at 10 µM; 23% of 3,700 active; AID 1715;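 active = thallium flux slope more than 3 SD above or below the plate's solvent-only control mean, mostly below; inconclusive = the two repeat wells disagreed; inactive = no significant shift from solvent-only controls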;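 note: raw slope with 0.1% DMSO as baseline and bumetanide as block control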
HEK293 Tl flux = counter-screen for KCC2 modulators: effect in parental HEK293 cells; shares compounds with KCC2 mod; thallium flux rate (normalised fluorescence) at 10 µM; thallium flux FluoZin2, ouabain; baseline-ratio fluorescence slope, 10–20 s after thallium; 46% of 3,700 active;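 active = thallium flux rate significantly above the same plate's solvent-only control wells, beyond their mean plus 3 SD; inconclusive = the two replicate wells gave conflicting results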
KCC2 ouabain = KCC2 (human) modulation, ouabain retest; 48% of 3,700 active; shares compounds with KCC2 mod; AID 1717; raw Tl+ flux slope (below DMSO = inhibition, above = activation) at 10 µM; HEK293-KCC2, thallium flux FluoZin2 fluorescence; bidirectional: low = inhibitor, high = activator;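 active = thallium flux slope beyond 3 SD from same-plate DMSO control mean in most replicates, usually higher, sometimes lower; inconclusive = repeat tests gave conflicting results; inactive = no significant difference from controls in most replicates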;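 note: slope of initial-normalized fluorescence between seconds 10 and 20 after thallium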
HEK counter2 = acts in parental HEK cells, second KCC2 counter-screen | shares compounds with KCC2 mod | HEK293 parental, thallium flux FluoZin-2 fluorescence slope | thallium flux slope at 10 µM | 33% of 3,700 active;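 active = thallium flux slope above the same plate's solvent-control mean plus 3 SD in both duplicate wells; inconclusive = duplicate wells that disagreed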;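 note: run without ouabain in cells lacking the KCC2 cotransporter; slope of fluorescence scaled to its starting value between 10 and 20 s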
The depositor's hits bear a star. This is a sample that favours compounds with a hit; in the whole collection about 3.7% have one here.

How did Cc1ccc(-n2c(COc3cccc(C)c3)n[nH]c2=S)cc1 do in these assays?
NPY-Y1 antag: 3; NPY-Y2 PAM-ag: -1; Furin inh: -15; KCC2 mod: 5.6*; NPY1 pot ag: 2; KCC2 sec1: 0.0076; KCC2 bumet counter: 0.064*; KCC2 sec2: 0.034; HEK293 Tl flux: 0.016*; KCC2 ouabain: 0.036*; HEK counter2: 0.021*

Results for CCOC(=O)c1c(-c2ccccc2)csc1NC(=O)CCN1C(=O)c2ccccc2C1=O ?
NPY-Y1 antag: 1; NPY-Y2 PAM-ag: -13; Furin inh: -20; KCC2 mod: 1.4; NPY-Y2 antag: 12; NPY1 pot ag: 12

Results for COC(=O)c1ccc(NC(=O)CSC2=NC(=O)C(c3ccccc3)C(=O)N2)cc1 (stereo unspecified) ?
NPY-Y1 antag: 3; NPY-Y2 PAM-ag: 3; Furin inh: -14; KCC2 mod: 9.2*; NPY-Y2 antag: 2; NPY1 pot ag: -8; KCC2 sec1: 0.0095; KCC2 bumet counter: inconclusive; KCC2 sec2: 0.031; HEK293 Tl flux: 0.0074; KCC2 ouabain: 0.019; HEK counter2: inconclusive

How did Cc1ccc(NC(=S)NNc2ccc([N+](=O)[O-])cc2S(=O)(=O)Nc2ccccc2C(=O)O)cc1C do in these assays?
NPY-Y1 antag: 3; NPY-Y2 PAM-ag: -3; Furin inh: -24; KCC2 mod: -6.1*; NPY-Y2 antag: 0; NPY1 pot ag: -22; KCC2 sec1: 0.0069; KCC2 bumet counter: 0.0047; KCC2 sec2: 0.025*; HEK293 Tl flux: inconclusive; KCC2 ouabain: 0.012*; HEK counter2: inconclusive

Results for NC(=O)CC(NC(=O)Cc1ccc(Br)cc1)c1ccc(NCCc2ccc(F)cc2)c([N+](=O)[O-])c1 (stereo unspecified) ?
Furin inh: -25; KCC2 mod: -3*; KCC2 sec1: 0.017; KCC2 bumet counter: 0.0039; KCC2 sec2: inconclusive; HEK293 Tl flux: inconclusive; KCC2 ouabain: 0.014; HEK counter2: 0.0096

What do the screens show for `Cc1ccc(NC(=O)/C(=C\C=C\c2ccccc2)NC(=O)c2ccccc2)cc1`?
NPY-Y1 antag: 5; NPY-Y2 PAM-ag: -41; Furin inh: 0; KCC2 mod: -4*; NPY-Y2 antag: 3; NPY1 pot ag: -47; KCC2 sec1: inconclusive; KCC2 bumet counter: 0.0056; KCC2 sec2: 0.03; HEK293 Tl flux: 0.0064; KCC2 ouabain: 0.013*; HEK counter2: 0.01

How did CCn1cc(C(=S)N2CCC(C(N)=O)CC2)c2ccccc21 do in these assays?
NPY-Y1 antag: 0; NPY-Y2 PAM-ag: -4; Furin inh: -7; KCC2 mod: 0.3; NPY1 pot ag: -6

What do the screens show for `O=C(CCc1nc2ccccc2[nH]c1=O)N/N=C/c1ccccc1`?
NPY-Y1 antag: -3; NPY-Y2 PAM-ag: 3; Furin inh: -25; KCC2 mod: 0.1; NPY1 pot ag: -10

Results for COCCCn1c(=S)[nH]c2sc3c(c2c1=O)CCCS3 ?
NPY-Y1 antag: 1; NPY-Y2 PAM-ag: -1; Furin inh: -25; KCC2 mod: 53*; NPY1 pot ag: -11; KCC2 sec1: 0.033*; KCC2 bumet counter: 0.093*; KCC2 sec2: 0.049*; HEK293 Tl flux: 0.068*; KCC2 ouabain: 0.077*; HEK counter2: 0.029*

How did CCOc1cc(/C=C2\N=C(SC)SC2=O)cc([N+](=O)[O-])c1OC(C)=O do in these assays?
NPY-Y1 antag: -3; NPY-Y2 PAM-ag: 1; Furin inh: -5; NPY-Y2 antag: -3; NPY1 pot ag: 16; KCC2 sec1: inconclusive; KCC2 bumet counter: 0.0056*; KCC2 sec2: inconclusive; HEK293 Tl flux: 0.007; KCC2 ouabain: 0.018; HEK counter2: 0.0099

How did O=C(NCC1CCCO1)C(c1cccs1)N(Cc1ccccc1)C(=O)c1ccc(-c2ccccc2)[nH]1 (stereo unspecified) do in these assays?
NPY-Y1 antag: -2; NPY-Y2 PAM-ag: -10; Furin inh: -1; KCC2 mod: -4; NPY-Y2 antag: 3; NPY1 pot ag: 7

What do the screens show for `Cc1ccc(SCC(=O)NC(=O)NCCC(C)C)c(C)c1`?
NPY-Y1 antag: 5; NPY-Y2 PAM-ag: -14; Furin inh: -14; KCC2 mod: -0.47; NPY1 pot ag: -19

What do the screens show for `O=C(NC(=S)NN1CCCCC1c1cccnc1)c1ccc(Br)cc1` (stereo unspecified)?
NPY-Y2 PAM-ag: 1; Furin inh: -30; KCC2 mod: 65*; NPY1 pot ag: 0; KCC2 sec1: 0.033*; KCC2 bumet counter: 0.099*; KCC2 sec2: 0.046*; HEK293 Tl flux: 0.04*; KCC2 ouabain: 0.066*; HEK counter2: 0.02*

How did Fc1ccc(-c2n[nH]c(=S)c3ccccc23)cc1 do in these assays?
NPY-Y1 antag: 1; NPY-Y2 PAM-ag: -3; Furin inh: -17; KCC2 mod: 14*; NPY1 pot ag: -24; KCC2 sec1: 0.011; KCC2 bumet counter: 0.021*; KCC2 sec2: 0.034; HEK293 Tl flux: 0.016*; KCC2 ouabain: inconclusive; HEK counter2: 0.013*

Results for Cc1sc2ncnc(SCC(=O)NC(=O)c3cccn3C)c2c1C ?
NPY-Y1 antag: 5; NPY-Y2 PAM-ag: -14; Furin inh: 0; KCC2 mod: 59*; NPY1 pot ag: -31; KCC2 sec1: 0.039*; KCC2 bumet counter: 0.13*; KCC2 sec2: 0.045*; HEK293 Tl flux: 0.072*; KCC2 ouabain: 0.072*; HEK counter2: 0.029*

What do the screens show for `Cc1cc2nc(CCN(C(=S)NCC3CCCO3)C3CCCC3)[nH]c2cc1C` (stereo unspecified)?
NPY-Y1 antag: 1; NPY-Y2 PAM-ag: 0; Furin inh: -26; KCC2 mod: -3.7; NPY1 pot ag: 2

What do the screens show for `CCN(CC(=O)Nc1ccc(C(C)=O)cc1)CC(=O)Nc1cccc(OC)c1`?
NPY-Y1 antag: 7; NPY-Y2 PAM-ag: 5; Furin inh: -13; KCC2 mod: -0.039; NPY1 pot ag: 19

Screening data: PubChem BioAssay, several laboratories
